Active and inactive are the calls of the source. The rule behind the calls is not given here.
Legend:
[1] = molecular target: T1, Acetylcholinesterase (Homo sapiens, UniProt P22303); test: Inhibition of recombinant human AChE using acetylthiocholineiodide as substrate preincubated for 20 mins followed by substrate addition by Ellman's method relative to parent compound
[2] = system: Mus musculus; test: Antialzheimer activity in 11 months old APP/PS1 double mutant-transgenic mouse model assessed as ratio of amyloid beta42 to amyloid beta40 levels in hippocampus at 2 mg/kg, ip administered thrice a week for 4 weeks by ELISA (reference value: 7.99 +/- 0.60); assay type: functional
[3] = system: Mus musculus; test: Cognitive enhancing effect in 11 months old APP/PS1 double mutant-transgenic mouse model assessed as increase in preference index for object at 2 mg/kg, ip administered thrice a week for 4 weeks by novel object localization test; assay type: functional, organism-based
How it was run: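 Male APP/PS1 mice received 2 mg/kg i.p. in saline (or vehicle), three times per week for 4 weeks. Preference index = time exploring the relocated or novel object divided by total time exploring both objects. Mean ± SEM, n = 7 per group; one-way ANOVA with Bonferroni post hoc.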

[4] = system: Mus musculus; test: Antialzheimer activity in 11 months old APP/PS1 double mutant-transgenic mouse model assessed as amyloid beta40 levels in hippocampus at 2 mg/kg, ip administered thrice a week for 4 weeks by ELISA (reference value: 8.65 +/- 0.44 pg/ml); assay type: functional
How it was run: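 Male APP/PS1 mice received 2 mg/kg i.p. in saline (or vehicle), three times weekly for 4 weeks. After the behavioral tests, hippocampus was collected and Aβ40 and Aβ42 were measured with a specific ELISA kit. Mean ± SEM, n = 7 mice per group; one-way ANOVA with Bonferroni post hoc.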

[5] = molecular target: Acetylcholinesterase (Electrophorus electricus) (UniProt O42275); test: Displacement of propidium iodide from PAS-region of electric eel AChE assessed as decrease in fluorescence intensity by spectrofluorimetric analysis
Sequence of Acetylcholinesterase (Electrophorus electricus) (O42275 24-633 limits assumed): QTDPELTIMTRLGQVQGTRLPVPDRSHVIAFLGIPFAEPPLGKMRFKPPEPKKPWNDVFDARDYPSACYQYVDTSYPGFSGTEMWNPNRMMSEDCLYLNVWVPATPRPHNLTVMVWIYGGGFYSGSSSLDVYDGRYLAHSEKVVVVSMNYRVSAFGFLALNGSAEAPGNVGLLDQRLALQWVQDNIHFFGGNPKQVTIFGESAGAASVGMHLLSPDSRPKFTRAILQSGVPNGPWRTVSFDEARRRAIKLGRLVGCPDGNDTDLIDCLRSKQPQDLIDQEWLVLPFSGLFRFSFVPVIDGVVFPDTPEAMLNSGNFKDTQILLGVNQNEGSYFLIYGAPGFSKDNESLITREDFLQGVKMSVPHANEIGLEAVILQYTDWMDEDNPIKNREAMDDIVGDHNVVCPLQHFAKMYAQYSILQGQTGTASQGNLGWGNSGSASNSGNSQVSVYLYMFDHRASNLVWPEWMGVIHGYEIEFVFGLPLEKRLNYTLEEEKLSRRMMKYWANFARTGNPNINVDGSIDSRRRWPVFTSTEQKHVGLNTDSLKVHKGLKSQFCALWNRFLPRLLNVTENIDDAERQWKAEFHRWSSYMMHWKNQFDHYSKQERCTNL
How it was run: (§1)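 Back-titration fluorescence assay using electric eel AChE (type VI-S). Inhibitor was added in successive aliquots from a MeOH stock. Emission was read at 602 nm with excitation at 535 nm, after subtracting blanks. […] Three independent experiments.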

[6] = molecular target: T1, Acetylcholinesterase; test: Mixed-type inhibition of recombinant human AChE assessed as dissociation constant for protein-substrate-compound complex using acetylthiocholine iodide as substrate by Cornish-Bowden plot analysis
How it was run: (§2)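 Kinetics on human recombinant AChE with acetylthiocholine at 0.113–0.566 mM and inhibitor at 0.17–1.36 nM. Lineweaver–Burk plots were fitted by weighted least squares. Ki was taken as the negative x-intercept of a replot of slopes vs [I]. K'i came from a plot of apparent 1/vmax vs [I]. Two independent experiments, each in triplicate.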

[7] = molecular target: Acetylcholinesterase (Electrophorus electricus) (UniProt O42275); test: Displacement of propidium iodide from PAS-region of electric eel AChE assessed as decrease in fluorescence intensity at 4 to 64 uM by spectrofluorimetric analysis relative to control; design: scale not given: the % may be the effect or the level left; settings: dose 4-64 µM; how it was run: as §1
[8] = molecular target: T1, Acetylcholinesterase; test: Mixed-type inhibition of recombinant human AChE using varying concentration of acetylthiocholine iodide as substrate at 0.17 to 1.36 nM by Lineweaver-burk plot analysis; how it was run: as §2

T1 sequence (P22303 whole entry): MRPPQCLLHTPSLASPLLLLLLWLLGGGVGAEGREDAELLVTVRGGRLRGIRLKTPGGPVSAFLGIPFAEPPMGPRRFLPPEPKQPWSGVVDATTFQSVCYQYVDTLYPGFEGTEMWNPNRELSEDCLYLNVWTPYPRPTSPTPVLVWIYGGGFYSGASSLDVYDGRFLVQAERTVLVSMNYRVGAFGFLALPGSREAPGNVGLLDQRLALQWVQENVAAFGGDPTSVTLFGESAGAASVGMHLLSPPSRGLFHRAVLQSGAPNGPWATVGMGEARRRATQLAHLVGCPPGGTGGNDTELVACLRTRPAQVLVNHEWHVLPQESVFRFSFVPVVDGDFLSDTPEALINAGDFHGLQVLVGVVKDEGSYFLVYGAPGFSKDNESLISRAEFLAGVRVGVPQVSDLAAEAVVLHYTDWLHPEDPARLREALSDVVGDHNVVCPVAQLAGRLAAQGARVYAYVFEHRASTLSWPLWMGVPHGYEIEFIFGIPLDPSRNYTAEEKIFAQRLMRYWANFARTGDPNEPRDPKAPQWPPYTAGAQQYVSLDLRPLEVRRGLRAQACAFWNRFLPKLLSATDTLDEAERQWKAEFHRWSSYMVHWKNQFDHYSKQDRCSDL

Row | SMILES | fold change (FC) [1] | Ratio [2] | Activity [3] | Activity [4] | Activity [5] | Ki [6] | Activity [7] | Kd [8] | inhibition ([8]; dose 0.17-1.36 nM)
1 | COc1cc(CNC(=O)Cc2cn(CCCCC3=CC4Cc5nc6cc(Cl)ccc6c(N)c5C(C3)C4)nn2)ccc1O (centres undefined) | 25 | 3.42 | Active | 18.4 pg/mL |  |  |  |  | 
2 | COc1cc(CNC(=O)CCCCCCNc2c3c(nc4cc(Cl)ccc24)CC2C=C(C)CC3C2)ccc1O (centres undefined) |  |  |  |  | Dose-dependent effect | 0.94 nM | 23% | 0.94 nM | Active

— ChEMBL document CHEMBL4706642, “Discovery of a Potent Dual Inhibitor of Acetylcholinesterase and Butyrylcholinesterase with Antioxidant Activity that Alleviates Alzheimer-like Pathology in Old APP/PS1 Mice” (J Med Chem, 2021)
